Test results reported in ChEMBL document CHEMBL1765016, “Indolylarylsulfones as HIV-1 non-nucleoside reverse transcriptase inhibitors: new cyclic substituents at indole-2-carboxamide” (J Med Chem, 2011).

Biological target: Human immunodeficiency virus type 1 reverse transcriptase (Human immunodeficiency virus 1, UniProt Q72547)
Test: Inhibition of HIV1 wild type reverse transcriptase expressed in Escherichia coli assessed as incorporation of [3H]dTTP into poly(rA)/oligo(dT) by scintillation counting
Conditions: not given
Outline: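 Template was poly(rA)/oligo(dT) 10:1 (0.3 μM 3′-OH ends) with 10 μM [³H]dTTP, at 37 °C. TCA-precipitable counts were taken on GF/C filters. IC₅₀ is 50% inhibition of RT activity.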

SMILES | IC50 [nM]
Cc1cc(C)cc(S(=O)(=O)c2c(C(=O)NCc3ccccc3)[nH]c3ccc([N+](=O)[O-])cc23)c1 | 17
Cc1cc(C)cc(S(=O)(=O)c2c(C(=O)NCCN3CCCC3)[nH]c3ccc(Cl)cc23)c1 | 80
Cc1cc(C)cc(S(=O)(=O)c2c(C(=O)NCCc3ccccc3)[nH]c3ccc(Cl)cc23)c1 | 77
Cc1cc(C)cc(S(=O)(=O)c2c(C(=O)NCCOc3ccccc3)[nH]c3ccc(Cl)cc23)c1 | 2390
Cc1cc(C)cc(S(=O)(=O)c2c(C(=O)NCCN3CCOCC3)[nH]c3ccc([N+](=O)[O-])cc23)c1 | 55

Test system: Human immunodeficiency virus 1
Test: Antiviral activity against […] harboring reverse transcriptase K103N mutant infected in human MT-4 cells assessed as inhibition of virus-induced cytopathicity after 4 days by MTT assay
Type: functional, organism-based
Conditions: Human immunodeficiency virus 1, MT4, 96 h
Outline: (§1)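 MT-4 cells at 1 × 10⁵ cells/mL were infected with RT-mutant HIV-1 at a multiplicity of infection of 0.02. They were plated at once with serial compound dilutions (DMSO stocks of 50 mM or higher). […] Virus stocks had been titrated in MT-4 cells as CCID50.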

SMILES | EC50 [nM]
Cc1cc(C)cc(S(=O)(=O)c2c(C(=O)NCc3ccccc3)[nH]c3ccc([N+](=O)[O-])cc23)c1 | 11
Cc1cc(C)cc(S(=O)(=O)c2c(C(=O)NCCN3CCCC3)[nH]c3ccc(Cl)cc23)c1 | 80
Cc1cc(C)cc(S(=O)(=O)c2c(C(=O)NCCc3ccccc3)[nH]c3ccc(Cl)cc23)c1 | 52
Cc1cc(C)cc(S(=O)(=O)c2c(C(=O)NCCOc3ccccc3)[nH]c3ccc(Cl)cc23)c1 | > 1000

Test system: Human immunodeficiency virus 1
Test: Antiviral activity against HIV1 harboring reverse transcriptase Y181C mutant infected in human MT-4 cells assessed as inhibition of virus-induced cytopathicity after 4 days by MTT assay
Type: functional, organism-based
Conditions: Human immunodeficiency virus 1, MT4, 96 h
Outline: as §1

SMILES | EC50 [nM]
Cc1cc(C)cc(S(=O)(=O)c2c(C(=O)NCc3ccccc3)[nH]c3ccc([N+](=O)[O-])cc23)c1 | 54
Cc1cc(C)cc(S(=O)(=O)c2c(C(=O)NCCN3CCCC3)[nH]c3ccc(Cl)cc23)c1 | 380
Cc1cc(C)cc(S(=O)(=O)c2c(C(=O)NCCc3ccccc3)[nH]c3ccc(Cl)cc23)c1 | 100
Cc1cc(C)cc(S(=O)(=O)c2c(C(=O)NCCOc3ccccc3)[nH]c3ccc(Cl)cc23)c1 | > 1000

Test system: Human immunodeficiency virus 1
Test: Antiviral activity against wild type HIV1 3B infected in human CEM cells assessed as inhibition of virus-induced cytopathicity after 4 days by microscopic analysis
Type: functional, organism-based
Conditions: Human immunodeficiency virus 1, 3B, CCRF-CEM, 96 h
Outline: (§2)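 CEM cells (~3 × 10⁵ cells/mL) infected with ~100 CCID₅₀ virus per mL, seeded into wells with compound dilutions. Syncytia (giant cell) formation scored microscopically after 4 days at 37 °C. EC₅₀ is the concentration protecting cells by 50%. Values are means of two experiments in triplicate.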

SMILES | EC50 [nM]
Cc1cc(C)cc(S(=O)(=O)c2c(C(=O)NCc3ccccc3)[nH]c3ccc([N+](=O)[O-])cc23)c1 | 6.2
Cc1cc(C)cc(S(=O)(=O)c2c(C(=O)NCCN3CCCC3)[nH]c3ccc(Cl)cc23)c1 | 17
Cc1cc(C)cc(S(=O)(=O)c2c(C(=O)NCCc3ccccc3)[nH]c3ccc(Cl)cc23)c1 | 5.7
Cc1cc(C)cc(S(=O)(=O)c2c(C(=O)NCCOc3ccccc3)[nH]c3ccc(Cl)cc23)c1 | 26
Cc1cc(C)cc(S(=O)(=O)c2c(C(=O)NCCN3CCOCC3)[nH]c3ccc([N+](=O)[O-])cc23)c1 | 8

Biological target: Human immunodeficiency virus type 1 reverse transcriptase (Human immunodeficiency virus 1, UniProt Q72547, L100I)
Test: Inhibition of HIV1 reverse transcriptase L100I mutant expressed in Escherichia coli assessed as incorporation of [3H]dTTP into poly(rA)/oligo(dT) by scintillation counting
Conditions: not given
Outline: (§3)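 The RT was recombinant p66(His)/p51 heterodimer, mutant form, expressed in E. coli. TCA-precipitable radioactivity on GF/C filters was read by scintillation. IC50 is the concentration giving 50% inhibition.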

SMILES | IC50 [nM]
Cc1cc(C)cc(S(=O)(=O)c2c(C(=O)NCc3ccccc3)[nH]c3ccc([N+](=O)[O-])cc23)c1 | 14
Cc1cc(C)cc(S(=O)(=O)c2c(C(=O)NCCN3CCCC3)[nH]c3ccc(Cl)cc23)c1 | 248
Cc1cc(C)cc(S(=O)(=O)c2c(C(=O)NCCc3ccccc3)[nH]c3ccc(Cl)cc23)c1 | 27
Cc1cc(C)cc(S(=O)(=O)c2c(C(=O)NCCOc3ccccc3)[nH]c3ccc(Cl)cc23)c1 | > 40000
Cc1cc(C)cc(S(=O)(=O)c2c(C(=O)NCCN3CCOCC3)[nH]c3ccc([N+](=O)[O-])cc23)c1 | 421

Test system: not listed separately
Test: Selectivity index, CC50 for human CEM cells to IC50 for HIV1 3B
Type: functional, CCRF-CEM
Conditions: not given
Outline: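 Ratio of CC₅₀ (Coulter count, mock-infected CEM) to EC₅₀ (CEM, HIV-1 IIIB, microscopic syncytia scoring at day 4).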

SMILES | Selectivity Index
Cc1cc(C)cc(S(=O)(=O)c2c(C(=O)NCc3ccccc3)[nH]c3ccc([N+](=O)[O-])cc23)c1 | 1290
Cc1cc(C)cc(S(=O)(=O)c2c(C(=O)NCCN3CCCC3)[nH]c3ccc(Cl)cc23)c1 | 418
Cc1cc(C)cc(S(=O)(=O)c2c(C(=O)NCCc3ccccc3)[nH]c3ccc(Cl)cc23)c1 | 32456
Cc1cc(C)cc(S(=O)(=O)c2c(C(=O)NCCOc3ccccc3)[nH]c3ccc(Cl)cc23)c1 | 7962
Cc1cc(C)cc(S(=O)(=O)c2c(C(=O)NCCN3CCOCC3)[nH]c3ccc([N+](=O)[O-])cc23)c1 | 5250

Biological target: Human immunodeficiency virus type 1 reverse transcriptase (Human immunodeficiency virus 1, UniProt Q72547, Y181I)
Test: Inhibition of HIV1 reverse transcriptase Y181I mutant expressed in Escherichia coli assessed as incorporation of [3H]dTTP into poly(rA)/oligo(dT) by scintillation counting
Conditions: not given
Outline: as §3

SMILES | IC50 [nM]
Cc1cc(C)cc(S(=O)(=O)c2c(C(=O)NCc3ccccc3)[nH]c3ccc([N+](=O)[O-])cc23)c1 | > 40000
Cc1cc(C)cc(S(=O)(=O)c2c(C(=O)NCCN3CCCC3)[nH]c3ccc(Cl)cc23)c1 | > 40000
Cc1cc(C)cc(S(=O)(=O)c2c(C(=O)NCCc3ccccc3)[nH]c3ccc(Cl)cc23)c1 | > 40000
Cc1cc(C)cc(S(=O)(=O)c2c(C(=O)NCCOc3ccccc3)[nH]c3ccc(Cl)cc23)c1 | > 40000
Cc1cc(C)cc(S(=O)(=O)c2c(C(=O)NCCN3CCOCC3)[nH]c3ccc([N+](=O)[O-])cc23)c1 | > 40000

Test system: not listed separately
Test: Cytotoxicity against human CEM cells by coulter counter analysis
Type: cell-based
Conditions: CEM (CCRF-CEM) cells
Outline: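 Mock-infected CEM cultures with compound, cell number counted by Coulter counter as percent of untreated control. CC₅₀ (50% reduction in proliferation) was read from plots against concentration. Values are means of two experiments in triplicate.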

SMILES | CC50 [nM]
Cc1cc(C)cc(S(=O)(=O)c2c(C(=O)NCc3ccccc3)[nH]c3ccc([N+](=O)[O-])cc23)c1 | 8000
Cc1cc(C)cc(S(=O)(=O)c2c(C(=O)NCCN3CCCC3)[nH]c3ccc(Cl)cc23)c1 | 7100
Cc1cc(C)cc(S(=O)(=O)c2c(C(=O)NCCc3ccccc3)[nH]c3ccc(Cl)cc23)c1 | 185000
Cc1cc(C)cc(S(=O)(=O)c2c(C(=O)NCCOc3ccccc3)[nH]c3ccc(Cl)cc23)c1 | 207000
Cc1cc(C)cc(S(=O)(=O)c2c(C(=O)NCCN3CCOCC3)[nH]c3ccc([N+](=O)[O-])cc23)c1 | 42000

Test system: Human immunodeficiency virus 1
Test: Antiviral activity against HIV1 harboring reverse transcriptase Y188L mutant infected in human MT-4 cells assessed as inhibition of virus-induced cytopathicity after 4 days by MTT assay
Type: functional, organism-based
Conditions: Human immunodeficiency virus 1, MT4, 96 h
Outline: as §1

SMILES | EC50 [nM]
Cc1cc(C)cc(S(=O)(=O)c2c(C(=O)NCc3ccccc3)[nH]c3ccc([N+](=O)[O-])cc23)c1 | 470
Cc1cc(C)cc(S(=O)(=O)c2c(C(=O)NCCN3CCCC3)[nH]c3ccc(Cl)cc23)c1 | > 1000
Cc1cc(C)cc(S(=O)(=O)c2c(C(=O)NCCc3ccccc3)[nH]c3ccc(Cl)cc23)c1 | > 1000
Cc1cc(C)cc(S(=O)(=O)c2c(C(=O)NCCOc3ccccc3)[nH]c3ccc(Cl)cc23)c1 | > 1000

Biological target: Human immunodeficiency virus type 1 reverse transcriptase (Human immunodeficiency virus 1, UniProt Q72547, K103N)
Test: Inhibition of HIV1 reverse transcriptase K103N mutant expressed in Escherichia coli assessed as incorporation of [3H]dTTP into poly(rA)/oligo(dT) by scintillation counting
Conditions: not given
Outline: as §3

SMILES | IC50 [nM]
Cc1cc(C)cc(S(=O)(=O)c2c(C(=O)NCc3ccccc3)[nH]c3ccc([N+](=O)[O-])cc23)c1 | 459
Cc1cc(C)cc(S(=O)(=O)c2c(C(=O)NCCN3CCCC3)[nH]c3ccc(Cl)cc23)c1 | 660
Cc1cc(C)cc(S(=O)(=O)c2c(C(=O)NCCc3ccccc3)[nH]c3ccc(Cl)cc23)c1 | 10400
Cc1cc(C)cc(S(=O)(=O)c2c(C(=O)NCCOc3ccccc3)[nH]c3ccc(Cl)cc23)c1 | > 40000
Cc1cc(C)cc(S(=O)(=O)c2c(C(=O)NCCN3CCOCC3)[nH]c3ccc([N+](=O)[O-])cc23)c1 | > 40000

Test system: Human immunodeficiency virus 1
Test: Antiviral activity against HIV1 harboring reverse transcriptase E138K mutant infected in human MT-4 cells assessed as inhibition of virus-induced cytopathicity after 4 days by MTT assay
Type: functional, organism-based
Conditions: Human immunodeficiency virus 1, MT4, 96 h
Outline: as §1

SMILES | EC50 [nM]
Cc1cc(C)cc(S(=O)(=O)c2c(C(=O)NCc3ccccc3)[nH]c3ccc([N+](=O)[O-])cc23)c1 | 16
Cc1cc(C)cc(S(=O)(=O)c2c(C(=O)NCCN3CCCC3)[nH]c3ccc(Cl)cc23)c1 | 260
Cc1cc(C)cc(S(=O)(=O)c2c(C(=O)NCCc3ccccc3)[nH]c3ccc(Cl)cc23)c1 | 65
Cc1cc(C)cc(S(=O)(=O)c2c(C(=O)NCCOc3ccccc3)[nH]c3ccc(Cl)cc23)c1 | 380

Test system: Human immunodeficiency virus 2
Test: Antiviral activity against HIV2 isolate ROD infected in human CEM cells assessed as inhibition of virus-induced cytopathicity after 4 days by microscopic analysis
Type: functional, organism-based
Conditions: Human immunodeficiency virus 2, ISOLATE ROD, CCRF-CEM, 96 h
Outline: as §2

SMILES | EC50 [nM]
Cc1cc(C)cc(S(=O)(=O)c2c(C(=O)NCc3ccccc3)[nH]c3ccc([N+](=O)[O-])cc23)c1 | > 2000
Cc1cc(C)cc(S(=O)(=O)c2c(C(=O)NCCN3CCCC3)[nH]c3ccc(Cl)cc23)c1 | > 2000
Cc1cc(C)cc(S(=O)(=O)c2c(C(=O)NCCc3ccccc3)[nH]c3ccc(Cl)cc23)c1 | > 50000
Cc1cc(C)cc(S(=O)(=O)c2c(C(=O)NCCOc3ccccc3)[nH]c3ccc(Cl)cc23)c1 | > 10000
Cc1cc(C)cc(S(=O)(=O)c2c(C(=O)NCCN3CCOCC3)[nH]c3ccc([N+](=O)[O-])cc23)c1 | 4900

Test system: Human immunodeficiency virus 1
Test: Antiviral activity against wild type HIV1 3B infected in human MT-4 cells assessed as inhibition of virus-induced cytopathicity after 4 days by MTT assay
Type: functional, organism-based
Conditions: Human immunodeficiency virus 1, 3B, MT4, 96 h
Outline: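 MT-4 cells at 1 × 10⁵ cells/mL, infected at MOI 0.02 (virus titrated as CCID₅₀ in MT-4), dispensed immediately onto serial compound concentrations (DMSO stocks ≥50 mM). Viable cells counted by MTT after 4 days at 37 °C. EC₅₀ is the concentration giving 50% protection of cell viability. Values are means of at least three experiments.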

SMILES | EC50 [nM]
Cc1cc(C)cc(S(=O)(=O)c2c(C(=O)NCc3ccccc3)[nH]c3ccc([N+](=O)[O-])cc23)c1 | 10
Cc1cc(C)cc(S(=O)(=O)c2c(C(=O)NCCN3CCCC3)[nH]c3ccc(Cl)cc23)c1 | 19
Cc1cc(C)cc(S(=O)(=O)c2c(C(=O)NCCc3ccccc3)[nH]c3ccc(Cl)cc23)c1 | 21
Cc1cc(C)cc(S(=O)(=O)c2c(C(=O)NCCOc3ccccc3)[nH]c3ccc(Cl)cc23)c1 | 300

Test system: Human immunodeficiency virus 1
Test: Antiviral activity against HIV1 harboring reverse transcriptase L100I mutant infected in human MT-4 cells assessed as inhibition of virus-induced cytopathicity after 4 days by MTT assay
Type: functional, organism-based
Conditions: Human immunodeficiency virus 1, MT4, 96 h
Outline: as §1

SMILES | EC50 [nM]
Cc1cc(C)cc(S(=O)(=O)c2c(C(=O)NCc3ccccc3)[nH]c3ccc([N+](=O)[O-])cc23)c1 | 7
Cc1cc(C)cc(S(=O)(=O)c2c(C(=O)NCCN3CCCC3)[nH]c3ccc(Cl)cc23)c1 | 84
Cc1cc(C)cc(S(=O)(=O)c2c(C(=O)NCCc3ccccc3)[nH]c3ccc(Cl)cc23)c1 | 19
Cc1cc(C)cc(S(=O)(=O)c2c(C(=O)NCCOc3ccccc3)[nH]c3ccc(Cl)cc23)c1 | 440
